Assay results reported in ChEMBL document CHEMBL1134596, “Synthesis and conformational analysis of fusidic acid side chain derivatives in relation to antibacterial activity” (2001).
In brackets after ≈: the same amount, converted by molar mass.

Tests used:
Assay type in all cases: functional
Staphylococcus aureus [1] = assay: Minimum inhibitory concentration against Staphylococcus aureus ATCC 6538P
Procedure, shortened: (§1)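 Agar cup diffusion assay. Colonies from a fresh overnight culture were suspended in saline to 0.5 McFarland (10^8 CFU/mL). Mueller Hinton agar at 48 °C was seeded at 10^6 CFU/mL and poured, and holes were cut in it. Each hole received sample from a six-step dilution series between 0.25 and 125 µg/mL. After incubation, inhibition zone diameters were measured with an electronic caliper to estimate the MIC.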

Corynebacterium xerosis = assay: Minimum inhibitory concentration against Corynebacterium xerosis NCTC 9755; procedure, shortened: as §1
Staphylococcus aureus [2] = assay: Minimum inhibitory concentration against meticilline and rifampicin resistant Staphylococcus aureus CJ 234
Procedure, shortened: (§2)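 MIC by agar cup diffusion. Colonies from fresh overnight culture were suspended in saline to 0.5 McFarland (10^8 CFU/mL), and molten Mueller Hinton agar at 48 °C was seeded at 10^6 CFU/mL and poured. Wells each received 200 µL of one of six dilutions spanning 0.25–125 µg/mL. After incubation, inhibition zone diameters were measured by caliper. Strains came from ATCC or in-house clinical isolates.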

Staphylococcus aureus [3] = assay: Minimum inhibitory concentration against meticilline resistant Staphylococcus aureus CJ 232; procedure, shortened: as §2
Aspergillus niger = assay: Minimum inhibitory concentration against Aspergillus niger ATCC 16404
Candida albicans = assay: Minimum inhibitory concentration against Candida albicans ATCC 10231
Streptococcus pyogenes = assay: Minimum inhibitory concentration against Streptococcus pyogenes EC
Procedure, shortened: (§3)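 Streptococcal MICs were estimated by agar cup diffusion in Mueller Hinton agar supplemented with 5% sheep blood. The agar was seeded at 48 °C with 10^6 CFU/mL from a saline suspension at 0.5 McFarland. Cut holes were filled from six dilutions spanning 0.25–125 µg/mL. After incubation, growth-inhibition zone diameters were read with an electronic caliper.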

Escherichia coli = assay: Minimum inhibitory concentration against Escherichia coli HA 44; procedure, shortened: as §1
Staphylococcus aureus [4] = assay: Minimum inhibitory concentration against meticilline and fus resistant Staphylococcus aureus CJ 234; procedure, shortened: as §2
Enterococcus faecium = assay: Minimum inhibitory concentration against Streptococcus faecium EI 119; procedure, shortened: as §3
[5] = test system: Streptococcus equi subsp. zooepidemicus; assay: Minimum inhibitory concentration against Streptococcus zooepidermidis ED (gr.C); procedure, shortened: as §3
[6] = Minimum inhibitory concentration against Streptococcus. species EF 6; details: Bacteria; procedure, shortened: as §3
Micrococcus luteus = assay: Minimum inhibitory concentration against Micrococcus luteus ATCC 9341; procedure, shortened: as §1
[7] = test system: Streptococcus thermophilus; assay: Minimum inhibitory concentration against Streptococcus thermophilus EG 5; procedure, shortened: as §3
[8] = test system: Staphylococcus epidermidis; assay: Minimum inhibitory concentration against Staphylococcus epidermidis ATCC 12228; procedure, shortened: as §1
Streptococcus salivarius = assay: Minimum inhibitory concentration against Streptococcus salivarius EG 7 (gr.A); procedure, shortened: as §3
[9] = Minimum inhibitory concentration against Saccharomyces cerevisiae ZZ 7
Cutibacterium acnes = assay: Minimum inhibitory concentration against Propionibacterium acnes NCTC 737; procedure, shortened: as §1
Staphylococcus aureus [10] = assay: Minimum inhibitory concentration against Staphylococcus aureus ATCC 2977; procedure, shortened: as §2
Clostridium perfringens = assay: Minimum inhibitory concentration against Clostridium perfringens KT 13; procedure, shortened: as §2
Bacillus cereus = assay: Minimum inhibitory concentration against Bacillus cereus ATCC 10876; procedure, shortened: as §1
Staphylococcus aureus [11] = assay: Minimum inhibitory concentration against Staphylococcus aureus ATCC 29213; procedure, shortened: as §1

Row | Structure (SMILES) | MIC (Staphylococcus aureus [1]) [µg/mL] | MIC (Corynebacterium xerosis) [µg/mL] | MIC (Staphylococcus aureus [2]) [µg/mL] | MIC (Staphylococcus aureus [3]) [µg/mL] | MIC (Candida albicans) [µg/mL] | MIC (Streptococcus pyogenes) [µg/mL] | MIC (Escherichia coli) [µg/mL] | MIC (Staphylococcus aureus [4]) [µg/mL] | MIC (Enterococcus faecium) [µg/mL] | MIC [5] [µg/mL] | MIC [6] [µg/mL] | MIC (Micrococcus luteus) [µg/mL] | MIC [7] [µg/mL] | MIC [8] [µg/mL] | MIC (Streptococcus salivarius) [µg/mL] | MIC [9] [µg/mL] | MIC (Cutibacterium acnes) [µg/mL] | MIC (Staphylococcus aureus [10]) [µg/mL] | MIC (Clostridium perfringens) [µg/mL] | MIC (Bacillus cereus) [µg/mL] | further results
1 | CC(=O)O[C@H]1C[C@@]2(C)[C@@H](CC(O)[C@H]3[C@@]4(C)CCC(O)C(C)[C@@H]4CC[C@]32C)/C1=C(\CCC=C(C)C)C(=O)O (some centres not stated) | 0.007 (≈ 0.0135 µM) | 0.01 (≈ 0.0194 µM) | 0.006 (≈ 0.0116 µM) | 0.015 (≈ 0.029 µM) | 16 (≈ 31 µM) | 4 (≈ 7.74 µM) | > 125 | > 125 | 0.01 (≈ 0.0194 µM) | 16 (≈ 31 µM) | 4 (≈ 7.74 µM) | 1 (≈ 1.94 µM) | 4 (≈ 7.74 µM) | 0.0007 (≈ 0.00135 µM) | 4 (≈ 7.74 µM) | 4 (≈ 7.74 µM) | 0.003 (≈ 0.00581 µM) | 0.006 (≈ 0.0116 µM) | 16 (≈ 31 µM) | 4 (≈ 7.74 µM) | MIC (Aspergillus niger): 16 µg/mL (≈ 31 µM); MIC (Staphylococcus aureus [11]): 0.007 µg/mL (≈ 0.0135 µM)
2 | CC(=O)O[C@H]1C[C@@]2(C)C(CC(O)[C@H]3[C@@]4(C)CCC(O)C(C)C4CC[C@@]32C)[C@@H]1[C@H](CCCC(C)C)C(=O)O (some centres not stated) | 4 (≈ 7.68 µM) | 4 (≈ 7.68 µM) | 0.9 (≈ 1.73 µM) | 4 (≈ 7.68 µM) | > 125 | > 125 | > 125 | > 125 | 16 (≈ 30.7 µM) | > 125 | > 125 | > 125 | > 125 | 3.8 (≈ 7.3 µM) | > 125 | > 125 | 4 (≈ 7.68 µM) | 4 (≈ 7.68 µM) | > 125 | > 125 | MIC (Aspergillus niger): 16 µg/mL (≈ 30.7 µM); MIC (Staphylococcus aureus [11]): 2 µg/mL (≈ 3.84 µM)
3 | CC(=O)O[C@H]1C[C@@]2(C)C(CC(O)[C@H]3[C@@]4(C)CCC(O)C(C)C4CC[C@@]32C)C1[C@@H](CCC=C(C)C)C(=O)O (some centres not stated) | > 125 | > 125 | > 125 | > 125 | > 125 | > 125 | > 125 | > 125 | > 125 | > 125 | > 125 | > 125 | > 125 | > 125 | > 125 | > 125 | 4 (≈ 7.71 µM) | > 125 | > 125 | > 125 | MIC (Staphylococcus aureus [11]): > 125 µg/mL
4 | CC(=O)O[C@H]1C[C@@]2(C)C(CC(O)[C@H]3[C@@]4(C)CCC(O)C(C)C4CC[C@]32C)C1[C@H](CCC=C(C)C)C(=O)O (some centres not stated) | 0.012 (≈ 0.0231 µM) | 0.03 (≈ 0.0578 µM) | 0.03 (≈ 0.0578 µM) | 0.03 (≈ 0.0578 µM) | 64 (≈ 123 µM) | 16 (≈ 30.8 µM) | > 125 | > 125 | 0.025 (≈ 0.0482 µM) | 16 (≈ 30.8 µM) | 4 (≈ 7.71 µM) | 1 (≈ 1.93 µM) | 16 (≈ 30.8 µM) | 0.01 (≈ 0.0193 µM) | 4 (≈ 7.71 µM) | 4 (≈ 7.71 µM) | 0.03 (≈ 0.0578 µM) | 0.03 (≈ 0.0578 µM) | 16 (≈ 30.8 µM) | 1 (≈ 1.93 µM) | MIC (Aspergillus niger): 64 µg/mL (≈ 123 µM); MIC (Staphylococcus aureus [11]): 0.01 µg/mL (≈ 0.0193 µM)
